These results are taken from ChEMBL document CHEMBL2380254, “Optimization of tocotrienols as antiproliferative and antimigratory leads” (Eur J Med Chem, 2013).

By IC50 is commonly meant the concentration needed to halve the response being measured. Low readings indicate greater potency in that assay, high ones weaker potency in that assay.

In one test the test system is HOP-62. Briefly: Growth inhibition of human HOP62 cells assessed as cell growth at 10 uM after 48 hrs by sulforhodamine B assay. Type of test: functional. As to conditions: HOP-62, 48 h, read-out: Activity. The procedure, abridged:
(§1)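 NCI-60 single-dose screen at 10 µM: cells in RPMI 1640 with 5% FBS, preincubated 24 h, then exposed 48 h at 37 °C. TCA fixation (16% final for suspension cells), SRB staining, absorbance 515 nm. Percent growth relative to time-zero and untreated control plates; negative values indicate cell kill.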

Another test deals with HT-29. Briefly: Growth inhibition of human HT-29 cells assessed as cell growth at 10 uM after 48 hrs by sulforhodamine B assay. In kind it is functional. As to conditions: HT-29, 48 h, read-out: Activity. The gist of the method:
as §1
(In SRB staining, fixed cells bind dye roughly in proportion to their protein.)

Test [1] concerns MDA-MB-231. Briefly: Antiproliferative activity against human MDA-MB-231 cells by MTT assay. Type of test: functional, cell-based. The procedure, abridged:
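Cells plated at 8 × 10^3/well (MDA-MB-231) or 10^4/well (MCF7) in 96-well plates. Compounds fed in media with 5% FBS (MDA-MB-231) or 1% FBS (MCF7). MTT read-out of viable cells.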
(In general: Formazan colour is commonly taken as a measure of viable cells.)

A further test relates to RXF 393. Nature of the test: Growth inhibition of human RXF393 cells assessed as cell growth at 10 uM after 48 hrs by sulforhodamine B assay. Type of test: functional. As to conditions: RXF 393, 48 h, read-out: Activity. The gist of the method:
(§2)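 Single-dose NCI-60 screen: adherent cells in RPMI 1640 with 5% FBS were exposed to 10 µM for 48 h at 37 °C after a 24 h preincubation. They were fixed in situ with cold TCA (10% final), stained with 0.4% SRB in 1% acetic acid, solubilized in 10 mM Tris base, and read at 515 nm. Percent growth was taken relative to time-zero and control plates.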

The test system of a further test is SN12C. Briefly: Growth inhibition of human SN12C cells assessed as cell growth at 10 uM after 48 hrs by sulforhodamine B assay. Type of test: functional. As to conditions: read-out: Activity. The procedure, abridged:
(§3)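 Single-dose NCI-60 test at 10 µM. Cells were grown in RPMI 1640 with 5% FBS and 2 mM L-glutamine, preincubated 24 h, with T0 plates TCA-fixed. Exposure was 48 h at 37 °C, 5% CO2. Cells were fixed with cold TCA (final 10%, 4 °C, 60 min), stained with SRB and read at 515 nm. Percent growth was taken relative to T0 and untreated control; negative values denote cell kill.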

The test system of another test is K562. Briefly: Growth inhibition of human K562 cells assessed as cell growth at 10 uM after 48 hrs by sulforhodamine B assay. In kind it is functional. As to conditions: K562, 48 h, read-out: Activity. The gist of the method:
as §1

Test [2] can be described thus: Antiproliferative activity against mouse +SA cells by MTT assay. In kind it is functional, cell-based. As to conditions: +SA cell. The procedure, abridged: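 Mouse +SA mammary epithelial cells in serum-free DMEM/F12 with BSA, transferrin, insulin and EGF. Compounds from DMSO stock conjugated to BSA (overnight, 37 °C); 0–40 µM, final DMSO <0.1%. MTT 0.42 mg/mL for 4 h at 37 °C, isopropanol solubilization, OD 570 nm. Cell number from a standard curve; IC50 by non-linear regression.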

The next test deals with SK-MEL-5. Briefly: Growth inhibition of human SK-MEL-5 cells assessed as cell growth at 10 uM after 48 hrs by sulforhodamine B assay. Type of test: functional. As to conditions: SK-MEL-5, 48 h, read-out: Activity. The gist of the method: as §2
The subject of the next test is COLO 205. Nature of the test: Growth inhibition of human COLO205 cells assessed as cell growth at 10 uM after 48 hrs by sulforhodamine B assay. As to conditions: COLO 205, 48 h, read-out: Activity. In kind it is functional. The procedure, abridged:
as §1

In the next test the test system is MCF7. Nature of the test: Growth inhibition of human MCF7 cells assessed as cell growth at 10 uM after 48 hrs by sulforhodamine B assay. Type of test: functional. As to conditions: MCF7, 48 h, read-out: Activity. The gist of the method: as §2
The test system of the next test is T47D. Nature of the test: Growth inhibition of human T47D cells assessed as cell growth at 10 uM after 48 hrs by sulforhodamine B assay. In kind it is functional. As to conditions: read-out: Activity. The gist of the method: as §3
In test [3] the test system is MDA-MB-231. Briefly: Growth inhibition of human MDA-MB-231 cells assessed as cell growth at 10 uM after 48 hrs by sulforhodamine B assay. As to conditions: MDA-MB-231, 48 h, read-out: Activity. Type of test: functional. The gist of the method:
as §2

Another test relates to SF-295. Briefly: Growth inhibition of human SF295 cells assessed as cell growth at 10 uM after 48 hrs by sulforhodamine B assay. Type of test: functional. As to conditions: SF-295, 48 h, read-out: Activity. The procedure, abridged: as §2
Test [4] in a line: Growth inhibition of human EKVX cells assessed as cell growth at 10 uM after 48 hrs by sulforhodamine B assay. In kind it is functional. As to conditions: read-out: Activity. The procedure, abridged: as §1
For the next test, the system named is TK-10. Briefly: Growth inhibition of human TK10 cells assessed as cell growth at 10 uM after 48 hrs by sulforhodamine B assay. As to conditions: TK-10, 48 h, read-out: Activity. Type of test: functional. The gist of the method: as §3

Consider `CC(C)=CCC/C(C)=C/CC/C(C)=C/CC[C@]1(C)CCc2c3c(c(C)c(C)c2O1)OCN(CCCCCCCCCCO)C3`, for which the growth at 10 µM stood at 90% in the test with HOP-62; 90% in the test with HT-29; 83.1% in the test with RXF 393; 99.4% in the test on SN12C; 77.6% in the test on K562; 95.6% with SK-MEL-5. Further, the growth at 10 µM with COLO 205 came out at 100%; with MCF7 it was 93.4%; in the test on T47D it was 85.2%; in the test on MDA-MB-231 [3], 112%; in the test with SF-295, 111%; in test [4], 102%. In addition, the growth at 10 µM in the test on TK-10 worked out at 99.4%. Further, the IC50 was 15.7 µM in the test with MDA-MB-231 [1] and 4.4 µM in test [2].

For the compound `COc1ccc(CCN2COc3c(C)c(C)c4c(c3C2)CC[C@@](C)(CC/C=C(\C)CC/C=C(\C)CCC=C(C)C)O4)cc1OC`, the growth at 10 µM in the test on HOP-62 is 85.7%; in the test with HT-29 it was 91.7%; in the test with SN12C, 87.3%; in the test with K562 it was 78.3%; with SK-MEL-5, 107%; in the test on COLO 205, 86.7%. The growth at 10 µM with MCF7 was determined as 77.5%; in the test on T47D, 98%; in the test with MDA-MB-231 [3], 96.1%; in the test on SF-295, 108%; in test [4] it was 94.1%; in the test on TK-10 it was 105%. For the same compound, the IC50 with MDA-MB-231 [1] was greater than 50 µM; in [2], 1.8 µM.

With `COc1ccc(CCNCc2c(O)c(C)c(C)c3c2CC[C@@](C)(CC/C=C(\C)CC/C=C(\C)CCC=C(C)C)O3)cc1OC`, the growth at 10 µM came to 115% with HOP-62; 45.8% in the test with HT-29; 74% in the test with SN12C; 42% in the test on K562; 108% in the test on SK-MEL-5; 5.95% in the test on COLO 205. For the same compound, the growth at 10 µM in the test with MCF7 worked out at 29.3%; in the test with T47D, 83.2%; in the test on MDA-MB-231 [3], 78.6%; with SF-295, 102%; in [4] it was 99.3%; in the test with TK-10, 106%. Further, half-maximal inhibition in test [2] (IC50) required 1.7 µM.

As to `CC(C)=CCC/C(C)=C/CC/C(C)=C/CC[C@]1(C)CCc2cc(O)c(C)c(C)c2O1` [GAMMA-TOCOTRIENOL], the growth at 10 µM with HOP-62 was 108%; in the test on HT-29, 96.1%; in the test with RXF 393 it was 84.1%; with SN12C, 96%; with K562, 85%; in the test on SK-MEL-5 it was 99.1%. Moreover, the growth at 10 µM with COLO 205 was 94.4%; in the test on MCF7 it was 84.1%; in the test on T47D, 82.5%; in the test on MDA-MB-231 [3], 108%; in the test with SF-295 it was 105%; in test [4] it was 110%. The growth at 10 µM with TK-10 came out at 122%. Besides, the IC50 in the test with MDA-MB-231 [1] is 9.4 µM.

On to `CC(C)=CCC/C(C)=C/CC/C(C)=C/CC[C@]1(C)CCc2c(CNCCc3ccc(O)cc3)c(O)c(C)c(C)c2O1`, for which the growth at 10 µM in the test on HOP-62 is 105%; in the test with HT-29, 95.5%; in the test with SN12C it was 95.1%; in the test on K562 it was 63%; with SK-MEL-5, 111%; in the test with COLO 205 it was 106%. The growth at 10 µM in the test with MCF7 came out at 36.9%; in the test on T47D it was 99.1%; in the test with MDA-MB-231 [3], 89.5%; in the test with SF-295, 105%; in test [4] it was 99.8%; in the test with TK-10 it was 113%. This compound also showed an IC50 in test [2] of 2.3 µM.

As to `CC(C)=CCC/C(C)=C/CC/C(C)=C/CC[C@]1(C)CCc2c3c(cc(C)c2O1)OCN(CCCCCCCCCCCCO)C3`, the growth at 10 µM worked out at 86.9% in the test on HOP-62; 49.5% with HT-29; 34.4% in the test with RXF 393; 71.8% in the test on SN12C; 47.4% in the test on K562; 58.1% in the test on SK-MEL-5. The growth at 10 µM in the test with COLO 205 turned out to be 71.2%; with MCF7 it was 26.3%; with T47D, 78.5%; in the test with MDA-MB-231 [3] it was 99.8%; in the test on SF-295 it was 93.3%; in test [4] it was 77.6%. Further, the growth at 10 µM in the test on TK-10 turned out to be 58.4%. The IC50 in the test with MDA-MB-231 [1] is greater than 50 µM; in test [2], 2 µM.

As for `CC(C)=CCC/C(C)=C/CC/C(C)=C/CC[C@]1(C)CCc2c3c(cc(C)c2O1)OCN(CCCCCCCCCCO)C3`, the growth at 10 µM came out at 107% in the test on HOP-62; 48.3% in the test with HT-29; 52.6% with RXF 393; 92.7% with SN12C; 45.4% in the test on K562; 85.2% with SK-MEL-5. For the same compound, the growth at 10 µM is 79.3% in the test with COLO 205; 59.2% in the test on MCF7; 86.1% in the test on T47D; 119% in the test with MDA-MB-231 [3]; 114% with SF-295; 87.1% in [4]. Further, the growth at 10 µM with TK-10 turned out to be 101%. For the same compound, the figures for the IC50 (with MDA-MB-231 [1]; in test [2]) were 12.4 µM and 3.6 µM, respectively.

Consider `CC(C)=CCC/C(C)=C/CC/C(C)=C/CC[C@]1(C)CCc2c3c(c(C)c(C)c2O1)OCN(CCCCCCCCCCCCO)C3`, for which the growth at 10 µM in the test on HOP-62 was determined as 104%; with HT-29, 84.4%; in the test with RXF 393, 92.5%; in the test with SN12C, 97.4%; with K562 it was 80.5%; with SK-MEL-5, 92.8%. The growth at 10 µM in the test with COLO 205 amounted to 97.5%; in the test with MCF7, 100%; with T47D, 95.8%; with MDA-MB-231 [3] it was 119%; with SF-295, 93.5%; in [4], 105%. Moreover, in the test on TK-10, the growth at 10 µM was found to be 108%. The IC50 with MDA-MB-231 [1] is greater than 50 µM; in test [2], greater than 5 µM.

As for `CC(C)=CCC/C(C)=C/CC/C(C)=C/CC[C@]1(C)CCc2c3c(c(C)c(C)c2O1)OCN(CCc1ccc(O)cc1)C3`, the growth at 10 µM in the test with HOP-62 amounted to 112%; in the test on HT-29 it was 84.5%; in the test on SN12C, 85.4%; in the test on K562, 54.9%; with SK-MEL-5, 115%; with COLO 205, 52.1%. The growth at 10 µM in the test with MCF7 came out at 16.9%; in the test on T47D, 93.7%; in the test with MDA-MB-231 [3], 68.5%; in the test with SF-295, 100%; in [4], 93.9%; with TK-10 it was 106%. Besides, the results for the IC50 (in the test on MDA-MB-231 [1]; in test [2]) were greater than 5 µM and 1.5 µM, respectively.
